Reference: ChEMBL document CHEMBL4265993, “Antibacterial Cyclic Lipopeptide Enamidonins with an Enamide-Linked Acyl Chain from a Streptomyces Species” (2018)
≈ marks a conversion by molar mass, not a printed value. Calls of active or inactive are those of the source. The rule behind the calls is not given here.

What was measured:
Assay type in all cases: functional
Staphylococcus aureus [1] = assay: Antibacterial activity against quinolone-resistant Staphylococcus aureus CCARM 3519 after 24 hrs by two-fold serial dilution method; conditions: CCARM 3519, 24 h
Summary of the method: (§1)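 MIC by broth microdilution. Bacteria were grown to mid-log phase in appropriate growth media and seeded into 96-well plates at 10^5 cells/mL. Compounds, with ciprofloxacin as reference, were prepared in DMSO and tested as serial 2-fold dilutions. MICs were determined in triplicate.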

Staphylococcus aureus [2] = assay: Antibacterial activity against methicillin-resistant Staphylococcus aureus CCARM 3167 after 24 hrs by two-fold serial dilution method; conditions: CCARM 3167, 24 h; summary of the method: as §1
Bacillus subtilis [3] = assay: Antibacterial activity against Bacillus subtilis assessed as diameter of inhibition zone after 24 hrs by disk diffusion method
Summary of the method: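 Disk diffusion. B. subtilis colonies cultured 24 h at 28 °C were suspended in sterile distilled water and inoculated onto nutrient agar. A 6 mm i.d. paper disk holding sample was placed on the plate, which was incubated 24 h at 28 °C. Read-out was the inhibition zone.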

Staphylococcus aureus [4] = assay: Antibacterial activity against Staphylococcus aureus RN4220 after 24 hrs by two-fold serial dilution method; conditions: RN4220, 24 h
Summary of the method: (§2)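 Broth microdilution MIC. Bacteria grown to mid-log phase in appropriate media and seeded in 96-well microtiter plates at 10^5 cells/mL. Treated with serial 2-fold dilutions of compounds prepared in DMSO, with ciprofloxacin as the reference drug. MIC determined in triplicate.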

Pseudomonas aeruginosa = assay: Antibacterial activity against Pseudomonas aeruginosa KCTC 2004 after 24 hrs by two-fold serial dilution method; conditions: KCTC 2004, 24 h; summary of the method: as §2
Acinetobacter baumannii = assay: Antibacterial activity against Acinetobacter baumannii KCTC 2508 after 24 hrs by two-fold serial dilution method; conditions: KCTC 2508, 24 h; summary of the method: as §2
Enterococcus faecalis = assay: Antibacterial activity against Enterococcus faecalis KCTC 5191 after 24 hrs by two-fold serial dilution method; conditions: KCTC 5191, 24 h; summary of the method: as §2
Bacillus subtilis [5] = assay: Antibacterial activity against Bacillus subtilis KCTC 1021 after 24 hrs by two-fold serial dilution method; conditions: KCTC 1021, 24 h; summary of the method: as §2
Streptococcus pneumoniae = assay: Antibacterial activity against Streptococcus pneumoniae KCTC 5412 after 24 hrs by two-fold serial dilution method; conditions: KCTC 5412, 24 h; summary of the method: as §2
Escherichia coli = assay: Antibacterial activity against Escherichia coli CCARM 1356 after 24 hrs by two-fold serial dilution method; conditions: CCARM 1356, 24 h; summary of the method: as §2
Staphylococcus aureus [6] = assay: Antibacterial activity against methicillin-resistant Staphylococcus aureus CCARM 3506 after 24 hrs by two-fold serial dilution method; conditions: CCARM 3506, 24 h; summary of the method: as §1
Staphylococcus aureus [7] = assay: Antibacterial activity against quinolone-resistant Staphylococcus aureus CCARM 3505 after 24 hrs by two-fold serial dilution method; conditions: CCARM 3505, 24 h; summary of the method: as §1

SMILES	MIC (Staphylococcus aureus [1])	MIC (Staphylococcus aureus [2])	diameter of the inhibition zone (DIZ) (Bacillus subtilis [3])	MIC (Staphylococcus aureus [4])	MIC (Pseudomonas aeruginosa)	MIC (Acinetobacter baumannii)	MIC (Enterococcus faecalis)	MIC (Bacillus subtilis [5])	MIC (Streptococcus pneumoniae)	MIC (Escherichia coli)	MIC (Staphylococcus aureus [6])	MIC (Staphylococcus aureus [7])	Activity (Bacillus subtilis [3])
CC(C)C[C@@H]1NC(=O)CN2C(=O)[C@H](CNC(=O)[C@@H](CNC(=O)/C=C/NC(=O)/C=C/C=C/CCC/C=C/CC[C@@H](C)O)NC1=O)NC2(C)C	16 µg/mL (≈ 23.8 µM)	32 µg/mL (≈ 47.6 µM)	13.5 mm	> 128 µg/mL	> 128 µg/mL	> 128 µg/mL	8 µg/mL (≈ 11.9 µM)	16 µg/mL (≈ 23.8 µM)	> 128 µg/mL	> 128 µg/mL	8 µg/mL (≈ 11.9 µM)	16 µg/mL (≈ 23.8 µM)	–
CC[C@H](C)[C@@H]1NC(=O)[C@H]([C@@H](C)O)N2C(=O)[C@H](CNC(=O)[C@@H](CNC(=O)/C=C/NC(=O)/C=C/C=C/CCC/C=C/CC[C@@H](C)O)NC1=O)NC2(C)C	32 µg/mL (≈ 44.7 µM)	64 µg/mL (≈ 89.4 µM)	13.5 mm	32 µg/mL (≈ 44.7 µM)	> 128 µg/mL	> 128 µg/mL	64 µg/mL (≈ 89.4 µM)	16 µg/mL (≈ 22.3 µM)	> 128 µg/mL	> 128 µg/mL	16 µg/mL (≈ 22.3 µM)	32 µg/mL (≈ 44.7 µM)	–
O=C(O)c1cn(C2CC2)c2cc(N3CCNCC3)c(F)cc2c1=O [CIPROFLOXACIN]	–	4 µg/mL (≈ 12.1 µM)	–	–	–	0.25 µg/mL (≈ 0.754 µM)	1 µg/mL (≈ 3.02 µM)	0.0312 µg/mL (≈ 0.0943 µM)	–	64 µg/mL (≈ 193 µM)	–	32 µg/mL (≈ 96.6 µM)	–
CC[C@H](C)[C@@H]1NC(=O)[C@H]([C@@H](C)O)NC(=O)[C@@H](N)CNC(=O)[C@@H](CNC(=O)/C=C/NC(=O)/C=C/C=C/CCC/C=C/CC[C@@H](C)O)NC1=O	–	–	–	–	–	–	–	–	–	–	–	–	inactive
CC(C)C[C@@H]1NC(=O)CNC(=O)[C@@H](N)CNC(=O)[C@@H](CNC(=O)/C=C/NC(=O)/C=C/C=C/CCC/C=C/CC[C@@H](C)O)NC1=O	–	–	–	–	–	–	–	–	–	–	–	–	inactive
C[C@@H](O)CC/C=C/CCC/C=C/C=C/C(=O)N/C=C/C(=O)NC[C@H]1NC(=O)[C@H](Cc2ccccc2)NC(=O)CNC(=O)[C@@H](N)CNC1=O	–	–	–	–	–	–	–	–	–	–	–	–	inactive
C[C@@H](O)CC/C=C/CCC/C=C/C=C/C(=O)N/C=C/C(=O)NC[C@H]1NC(=O)[C@H](Cc2ccccc2)NC(=O)CN2C(=O)[C@H](CNC1=O)NC2(C)C	> 128 µg/mL	> 128 µg/mL	15 mm	> 128 µg/mL	> 128 µg/mL	> 128 µg/mL	> 128 µg/mL	4 µg/mL (≈ 5.67 µM)	> 128 µg/mL	> 128 µg/mL	> 128 µg/mL	> 128 µg/mL	–
